From PMC7427514 (Chem, 2020)

Key:
[1] = tested on: WT and Ts65Dn hippocampal neurons; experiment: MQAE Cl− imaging in neuronal cultures; type: cell-based, mouse; conditions: 10 μM
In short: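 Hippocampal neurons from P2 WT and Ts65Dn pups were cultured on poly-L-lysine coverslips in Neurobasal-A/B-27. At 15 DIV they were loaded with 5 mM MQAE plus test compound (10 μM) or DMSO for 30 min at 37°C. Coverslips were then perfused with extracellular solution (pH 7.4) containing compound for 5 min at 25°C and imaged by confocal microscopy.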

[2] = tested on: valproic acid (VPA) mouse model of ASD; experiment: Marble burying test in VPA mice; type: in vivo; conditions: 0.2 mg kg−1 IP daily, chronic
In short: (§1)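 Male VPA-model mice (prenatal VPA 600 mg/kg i.p. at gestational day 12.5) and controls, 6–8 weeks old, were randomized to vehicle (2% DMSO in saline) or test compound 0.2 mg/kg i.p. daily for 21–28 days. Tests started after 1 week of treatment, 1 h post-injection, and were video-scored manually by a blind operator.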

GABAA receptors = experiment: Voltage-clamp recordings of GABA-evoked currents in neuronal cultures; type: cell-based; conditions: 10 μM bath application; 12–20 DIV hippocampal mouse neurons
In short: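 Cultured hippocampal mouse neurons at DIV12–20 were voltage-clamped at 22–24°C in extracellular solution. GABA-evoked currents (average of five sweeps) were recorded before and after bath application of test compound (10 μM). Cells with access resistance >25 MΩ or with >20% variation in GABA-current peak were excluded. Signals were sampled at 20 kHz and low-pass filtered at 10 kHz.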

[3] = tested on: Ts65Dn mice and WT littermates; experiment: Diuresis analysis in Ts65Dn mice and WT littermates; type: in vivo, mouse; conditions: 0.2 mg kg−1 IP; adult WT and Ts65Dn mice; relative to vehicle
In short: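 Adult (P60–120) Ts65Dn mice and WT littermates of both sexes received one i.p. dose of vehicle or test compound at 0.2 mg/kg. The dose was given from a 1 mg/mL DMSO stock diluted in PBS to 0.02 mg/mL and injected at 10 μL/g. Urine volume was collected for 2 h, after which mice were returned to home cages.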

VPA mice and controls = experiment: Diuresis analysis in VPA mice and controls; type: in vivo, mouse; conditions: 0.2 mg kg−1 IP; young adult control and VPA mice; relative to vehicle
In short: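 VPA-model offspring were from C57BL/6J dams given 600 mg/kg VPA i.p. in PBS at gestational day 12.5; controls were included. Mice of both sexes received one i.p. dose of vehicle or test compound at 0.2 mg/kg, from a 1 mg/mL DMSO stock diluted in PBS to 0.02 mg/mL and injected at 10 μL/g. Urine volume was collected for 120 min.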

NKCC2 = molecular target: T1, NKCC2 (Homo sapiens, UniProt Q13621); experiment: Cl− influx assay in NKCC2-transfected HEK293 cells; type: cell-based; conditions: HEK293, read-out: NKCC2 inhibition
T1 sequence (Q13621 1-1099): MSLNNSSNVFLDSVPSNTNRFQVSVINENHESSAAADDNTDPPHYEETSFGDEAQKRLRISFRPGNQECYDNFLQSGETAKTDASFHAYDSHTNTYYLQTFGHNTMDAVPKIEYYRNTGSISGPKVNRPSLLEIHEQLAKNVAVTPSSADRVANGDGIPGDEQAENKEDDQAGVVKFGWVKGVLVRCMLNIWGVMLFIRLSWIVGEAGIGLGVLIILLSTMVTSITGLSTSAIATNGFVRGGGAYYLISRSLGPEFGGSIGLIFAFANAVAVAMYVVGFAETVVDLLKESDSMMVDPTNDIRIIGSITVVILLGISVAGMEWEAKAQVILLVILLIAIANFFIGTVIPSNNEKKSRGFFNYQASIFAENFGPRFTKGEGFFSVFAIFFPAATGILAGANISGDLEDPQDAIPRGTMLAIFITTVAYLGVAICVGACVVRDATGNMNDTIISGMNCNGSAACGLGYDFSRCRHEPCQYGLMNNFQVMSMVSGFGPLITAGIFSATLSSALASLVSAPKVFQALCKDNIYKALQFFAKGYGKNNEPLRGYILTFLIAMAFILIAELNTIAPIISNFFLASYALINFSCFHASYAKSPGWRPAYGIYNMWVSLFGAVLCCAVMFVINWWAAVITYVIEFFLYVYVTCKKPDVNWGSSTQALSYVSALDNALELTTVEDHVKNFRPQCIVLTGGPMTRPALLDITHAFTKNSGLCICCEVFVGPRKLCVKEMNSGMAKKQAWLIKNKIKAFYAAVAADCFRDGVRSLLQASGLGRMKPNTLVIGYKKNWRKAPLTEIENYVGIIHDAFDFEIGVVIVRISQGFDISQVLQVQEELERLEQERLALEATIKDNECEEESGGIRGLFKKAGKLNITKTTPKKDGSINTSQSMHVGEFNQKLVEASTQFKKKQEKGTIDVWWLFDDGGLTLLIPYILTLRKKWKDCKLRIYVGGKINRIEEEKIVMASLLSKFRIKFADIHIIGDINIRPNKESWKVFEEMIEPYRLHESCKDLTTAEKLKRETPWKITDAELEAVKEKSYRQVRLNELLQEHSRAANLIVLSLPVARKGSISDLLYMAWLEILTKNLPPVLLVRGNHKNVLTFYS
In short: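 HEK293 cells were co-transfected by lipofection with NKCC2 (in PRK5) or empty vector plus membrane-tagged Cl−-sensitive YFP, replated after 4 h, and assayed at 48 h. Test compound (10 or 100 μM) was applied for 30 min in Cl−-free hypotonic HEPES buffer, pH 7.4. Fluorescence (ex 485/em 535 nm) was read for 20 s baseline and 60 s after NaCl (74 mM final). Fluorescence decrease is expressed as % of DMSO control; four independent experiments, mean ± SEM.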

[4] = tested on: valproic acid (VPA) mouse model of ASD; experiment: Grooming test in VPA mice; type: in vivo; conditions: 0.2 mg kg−1 IP daily, chronic
In short: as §1

[5] = tested on: 3DIV hippocampal mouse neurons; experiment: Ca2+ influx assay upon GABA application in immature; type: cell-based; conditions: for Ca2+ influx upon GABA application: 10, 100 μM, GABA 100 μM, compared with DMSO-treated controls; for cell viability (fluorescence level upon KCl application): KCl 90 mM, 3DIV neurons
[6] = tested on: valproic acid (VPA) mouse model of ASD; experiment: Male-female interaction test in VPA mice; type: in vivo; conditions: 0.2 mg kg−1 IP daily, chronic
In short: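 Male VPA-model mice (6–8 weeks) and controls were dosed i.p. daily with vehicle or test compound at 0.2 mg/kg, with testing 1 h post-injection after at least 1 week of treatment. Each male was placed alone in a cage and habituated for 5 min. An unfamiliar C57BL/6J female was then introduced, and behavior was recorded for 5 min and scored blind.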

KCC2 = molecular target: T2, KCC2 (Homo sapiens, UniProt Q9H2X9); experiment: Tl influx assay in KCC2-transfected HEK293 cells; type: cell-based; conditions: 10 μM, versus control DMSO, mean ± SEM
T2 sequence (Q9H2X9 1-1139): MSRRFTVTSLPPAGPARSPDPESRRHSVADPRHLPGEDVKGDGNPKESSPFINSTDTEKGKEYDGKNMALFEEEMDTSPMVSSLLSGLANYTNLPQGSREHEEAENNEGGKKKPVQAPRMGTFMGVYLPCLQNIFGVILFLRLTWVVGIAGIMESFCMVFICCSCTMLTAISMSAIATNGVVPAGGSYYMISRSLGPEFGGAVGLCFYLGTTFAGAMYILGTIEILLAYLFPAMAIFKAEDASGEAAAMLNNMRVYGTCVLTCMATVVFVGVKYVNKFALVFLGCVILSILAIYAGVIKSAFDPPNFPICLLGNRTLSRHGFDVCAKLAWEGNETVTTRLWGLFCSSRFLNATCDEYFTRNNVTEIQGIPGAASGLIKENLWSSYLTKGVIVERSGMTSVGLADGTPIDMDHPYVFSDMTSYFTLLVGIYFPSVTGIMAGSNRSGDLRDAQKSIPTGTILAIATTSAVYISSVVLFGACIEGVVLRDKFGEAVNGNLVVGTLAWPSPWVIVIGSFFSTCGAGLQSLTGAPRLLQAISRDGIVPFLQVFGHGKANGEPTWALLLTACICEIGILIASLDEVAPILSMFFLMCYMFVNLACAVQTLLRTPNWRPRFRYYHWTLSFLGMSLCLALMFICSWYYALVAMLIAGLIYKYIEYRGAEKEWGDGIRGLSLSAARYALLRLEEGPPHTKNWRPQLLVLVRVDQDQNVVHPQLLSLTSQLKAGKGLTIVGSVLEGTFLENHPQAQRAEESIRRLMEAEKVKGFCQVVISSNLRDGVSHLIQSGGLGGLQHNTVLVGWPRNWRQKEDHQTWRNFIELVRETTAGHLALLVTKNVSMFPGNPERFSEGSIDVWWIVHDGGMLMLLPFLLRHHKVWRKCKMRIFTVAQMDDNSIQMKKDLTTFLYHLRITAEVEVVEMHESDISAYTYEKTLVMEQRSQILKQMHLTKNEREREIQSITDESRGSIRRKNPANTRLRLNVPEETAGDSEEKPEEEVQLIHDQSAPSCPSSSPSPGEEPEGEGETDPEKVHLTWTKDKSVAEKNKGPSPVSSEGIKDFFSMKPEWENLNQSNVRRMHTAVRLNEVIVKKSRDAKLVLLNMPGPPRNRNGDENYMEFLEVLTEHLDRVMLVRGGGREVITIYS
In short: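 KCC2 (in PRK5)- or mock-transfected HEK293 cells were loaded for 1 h with Tl-sensitive dye (1:1,000) and probenecid (1:100) in Cl−-free hypotonic solution, washed, then treated with test compound with 100 μM ouabain. Fluorescence (ex 485/em 535 nm) was read for 20 s baseline, 20 s after TlSO4 (2 mM final), then 60 s after NaCl (74 mM final). Mock ΔF/F0 (last 10 s) was subtracted; fluorescence increase is expressed as % of DMSO control.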

| SMILES | [Cl−]i in wild-type (WT) neurons ([1]; 15 DIV WT neurons) | [Cl−]i in Ts65Dn neurons ([1]; mature (15 DIV) Ts65Dn neurons) | repetitive behaviors in the marble burying test [2] | inhibitory activity on GABAA receptors (GABA-evoked currents) (GABAA receptors) | diuretic effect (urine volume for 2 h) [3] | diuretic effect (urine volume for 2 h) (VPA mice and controls) | inhibition at 10 µM (NKCC2) | repetitive behaviors in the grooming task [4] | Ca2+ influx upon GABA application [5] | level of alleged NKCC1 inhibition in the Ca2+ influx assay compared with the Cl− influx assay ([5]; 10 and 100 μM) | cell viability (fluorescence level upon KCl application) [5] | sociability during male-female interaction [6] | KCC2 inhibition (KCC2) |
| --- | --- | --- | --- | --- | --- | --- | --- | --- | --- | --- | --- | --- | --- |
| CCCCNc1cc(C(=O)O)cc(S(N)(=O)=O)c1Oc1ccccc1 [bumetanide] | without significantly affecting | restored aberrant [Cl^−]i to physiological levels | significantly reduced repetitive behaviors | this was not the case | significantly increased the urine volume | significantly increased the urine volume | 82.7 ± 20.4% | non-significant trend toward WT levels | significantly reduced | corresponded to the levels obtained for the Cl^− influx assay | without affecting the cell viability | rescued poor sociability | – |
| NS(=O)(=O)c1cc(C(=O)O)c(NCc2ccco2)cc1Cl [furosemide] | – | – | – | variable inhibitory activity | – | – | – | – | significantly reduced | – | without affecting the cell viability | – | – |
| CCCC[C@]1(C2CCCC2)Cc2cc(OCC(=O)O)c(Cl)c(Cl)c2C1=O [DIOA, R-(+)-[(2-n-Butyl-6,7-dichloro-2-cyclopentyl-2,3-dihydro-1-oxo-1H-inden-5-yl)oxy]acetic acid] | – | – | – | – | – | – | – | – | – | – | – | – | 37.6 ± 6.7% |
